Assays:
[1] = system: PBMC; experiment: Inhibition of LPS stimulated Tumor Necrosis Factor-alpha (TNF-alpha) release by human PBMC, cytotoxic at 10 and 100 uM; format: functional, cell-based
[2] = biological target: T1, Phosphodiesterase 4 (Homo sapiens, UniProt P27815+Q08499+Q07343+Q08493); experiment: Inhibition of phosphodiesterase 4 from U937 cells; format: cell-based; settings: u-937
[3] = system: PBMC; experiment: (§1) Inhibition of LPS stimulated Tumor Necrosis Factor-alpha (TNF-alpha) release by human PBMC; format: functional, cell-based
[4] = biological target: T1, Phosphodiesterase 4; experiment: Inhibition of PDE4 enzyme from U937 cells; format: cell-based; settings: u-937
Outline: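 Crude PDE4 from U937 cells: lysate supernatant run on Sephacryl S-200, rolipram-sensitive fractions pooled. Assay in 50 mM Tris-HCl pH 7.5, 5 mM MgCl2, 1 µM cAMP (1% 3H-cAMP), varying inhibitor, <15% substrate consumed; 30 °C, 30 min. Boiled, snake-venom treated, AG1-X8 resin, aqueous phase counted. Duplicates, % of control; IC50 by variable-slope nonlinear regression, three independent experiments.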

[5] = system: PBMC; experiment: as §1

IC50 [2]	IC50 [4]	Compound	IC50 [1]	IC50 [3]	IC50 [5]
4700 nM		COC(=O)CC(c1ccc(OC)c(OC)c1)N1C(=O)c2c(F)c(F)c(F)c(F)c2C1=O (configuration not stated)	260 nM		
	1700 nM	COC(=O)CC(c1ccc(OC)c(OC2CCCC2)c1)N1C(=O)c2ccccc2C1=O (configuration not stated)		1600 nM	
	1100 nM	COc1ccc(C(CC(N)=O)N2C(=O)c3ccccc3C2=O)cc1OC1CCCC1 (configuration not stated) [CDC-801]		2500 nM	
	1300 nM	COc1ccc(C(CC#N)N2C(=O)c3ccccc3C2=O)cc1OC (configuration not stated)		1700 nM	
	130 nM	CCOc1cc(C(CC#N)N2C(=O)c3ccccc3C2=O)ccc1OC (configuration not stated)		120 nM	
2200 nM		CCOc1cc(C(CC(=O)OC)N2C(=O)c3c(F)c(F)c(F)c(F)c3C2=O)ccc1OC (configuration not stated)	380 nM		
	2500 nM	COC(=O)CC(c1ccc(OC)c(OC)c1)N1C(=O)c2ccccc2C1=O (configuration not stated)		2900 nM	
	350 nM	COc1ccc(C(CC#N)N2C(=O)c3ccccc3C2=O)cc1OC1CCCC1 (configuration not stated)		1600 nM	
	740 nM	COC(=O)CC(c1ccc(OC)c(OC2CC3CCC2C3)c1)N1C(=O)c2ccccc2C1=O (configuration not stated)		2400 nM	
		COc1ccc(C2CNC(=O)C2)cc1OC1CCCC1 (configuration not stated) [ROLIPRAM]			150 nM
	2000 nM	CCOc1cc(C(CC(N)=O)N2C(=O)c3ccccc3C2=O)ccc1OC (configuration not stated)		2700 nM	
	> 500000 nM	O=C1CCC(N2C(=O)c3ccccc3C2=O)C(=O)N1 (configuration not stated) [THALIDOMIDE]		~200000 nM	
	9400 nM	COc1ccc(C(CC(N)=O)N2C(=O)c3ccccc3C2=O)cc1OC (configuration not stated)		13000 nM	
	230 nM	CCOc1cc(C(CC(=O)OC)N2C(=O)c3ccccc3C2=O)ccc1OC (configuration not stated)		700 nM	

— ChEMBL document CHEMBL1130594, “Thalidomide analogs and PDE4 inhibition” (Bioorg Med Chem Lett, 1998)
